The source of these data is ChEMBL document CHEMBL1158098, “Crassolides A-F, cembranoids with a trans-fused lactone from the soft coral Sarcophyton crassocaule” (J Nat Prod, 2006).

Common to all, as to type: functional, cell-based
A short description of experiment [1]: Cytotoxicity against human Hep G2 cells by MTT colorimetric method. Conditions: HepG2. Summed up:
(§1)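 Human cancer cell lines were obtained from ATCC. Cytotoxicity was measured by the MTT [3-(4,5-dimethylthiazol-2-yl)-2,5-diphenyltetrazolium bromide] colorimetric method.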

In a further experiment the test system is MCF7. Put plainly: Cytotoxicity against human MCF7 cells by MTT colorimetric method. Summed up:
as §1

In a further experiment the test system is MDA-MB-231. Put plainly: Cytotoxicity against human MDA-MB-231 cells by MTT colorimetric method. Put shortly: as §1
The next experiment deals with A549. Put plainly: Cytotoxicity against human A549 cells by MTT colorimetric method. Put shortly: as §1

Converted amounts (≈) assume the structure as drawn.

In the case of `C=C1C(=O)O[C@@H]2[C@@H]1C[C@H](OC(C)=O)[C@](C)(O)CC/C=C(\C)CC/C=C(\C)[C@@H]2OC(C)=O` [CRASSOCOLIDE B], the IC50 is 13.1 µg/mL (≈ 30.1 µM) in experiment [1], 10.3 µg/mL (≈ 23.7 µM) in the experiment with MCF7, greater than 30 µg/mL with MDA-MB-231 and 12.1 µg/mL (≈ 27.8 µM) in the experiment on A549.
Regarding `C=C1C(=O)O[C@H]2C/C(C)=C/CC/C(C)=C/CC[C@@](C)(O)[C@@H](OC(C)=O)C[C@H]12` [CRASSOCOLIDE C], the IC50 (in experiment [1]; in the experiment on MCF7; in the experiment with MDA-MB-231; with A549) was greater than 30 µg/mL each time.
For the molecule `C=C1C(=O)O[C@H]2C/C(C)=C/CC/C(C)=C/CC[C@@](C)(O)[C@@H](O)C[C@H]12` [CRASSOCOLIDE D], the IC50 is greater than 30 µg/mL in experiment [1], 15.3 µg/mL (≈ 45.7 µM) in the experiment on MCF7, greater than 30 µg/mL in the experiment on MDA-MB-231 and 12.5 µg/mL (≈ 37.4 µM) in the experiment on A549.
For `C=C1C(=O)O[C@H]2C[C@@]3(C)O[C@@H]3CC/C(C)=C/C[C@@H](OC(C)=O)/C(C)=C/C[C@H]12` [CRASSOCOLIDE F], the IC50 in experiment [1] came to 2.1 µg/mL (≈ 5.61 µM); in the experiment on MCF7, 7.4 µg/mL (≈ 19.8 µM); with MDA-MB-231, 8.8 µg/mL (≈ 23.5 µM); with A549, 3.2 µg/mL (≈ 8.55 µM).
Taken in the same sequence, the figures for `C=C1C(=O)O[C@@H]2[C@@H]1C[C@H](O)[C@](C)(O)CC/C=C(\C)CC/C=C(\C)[C@@H]2OC(C)=O` [CRASSOLIDE A] were 3.1 µg/mL (≈ 7.9 µM), 8.9 µg/mL (≈ 22.7 µM), 8.6 µg/mL (≈ 21.9 µM) and 11.9 µg/mL (≈ 30.3 µM).
In the case of `COc1cccc2c1C(=O)c1c(O)c3c(c(O)c1C2=O)C[C@@](O)(C(=O)CO)C[C@@H]3O[C@H]1C[C@H](N)[C@H](O)[C@H](C)O1` [DOXORUBICIN], the IC50 in experiment [1] is 0.2 µg/mL (≈ 0.368 µM); in the experiment on MCF7 it was 0.3 µg/mL (≈ 0.552 µM); in the experiment with MDA-MB-231, 0.1 µg/mL (≈ 0.184 µM).
Take `C=C1C(=O)O[C@H]2C[C@]3(C)O[C@H]3CC/C(C)=C/CC/C(C)=C/C[C@H]12` [LOBOPHYTOLIDE]: the IC50 in experiment [1] was 6.3 µg/mL (≈ 19.9 µM); with MCF7, 2.3 µg/mL (≈ 7.27 µM); in the experiment with MDA-MB-231 it was 2 µg/mL (≈ 6.32 µM); in the experiment with A549, 2.1 µg/mL (≈ 6.64 µM).
